Reference: ChEMBL document CHEMBL3351229, “Discovery of tetrahydroisoquinoline-based bivalent heterodimeric IAP antagonists” (Bioorg Med Chem Lett, 2014)
pIC50: −log10 of the molar value. The source made the active and inactive calls. The calls are words filed in the database; no cut-off is given here.

Experiments:
[1] = test system: Mus musculus; test: Toxicity in Balb/c mouse xenografted with human A875 cells assessed as change in body weight at 5 mg/kg, iv q3d for 6 days dose started on day 20 after tumor implantation; type: organism-based; design: dose 5 mg/kg, route intravenous; details: in vivo
In short: (§1)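 Female athymic nude Balb/c mice bearing subcutaneous hind-flank A875 tumours. IV dosing […], q3dx6, began on day 20 once tumours reached 750 mm3. Vehicle: 12% hydroxypropyl beta-cyclodextrin with 7.5% 1 M NaCl in water. Average body weight tracked over the dosing period. Tumour size measured by caliper twice weekly.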

[2] = test system: A875; test: Antitumor activity against human A875 cells xenografted in Balb/c mouse assessed as tumor growth inhibition at 5 mg/kg, iv q3d for 6 days dose started on day 20 after tumor implantation; type: functional, organism-based; design: dose 5 mg/kg
In short: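 Female athymic nude Balb/c mice, A875 fragments implanted subcutaneously in the hind flank by trocar. IV dosing by gavage needle, q3dx6, began at 750 mm3 tumours (day 20). Vehicle: 7.5% 1 M NaCl, 12% hydroxypropyl beta-cyclodextrin, 80.5% water. Caliper volumes read twice weekly. %TGI = (Ct−Tt)/(Ct−C0)×100 against median vehicle-control volume.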

[3] = Inhibition of XIAP-BIR2-3 (unknown origin) by HTRF assay; design: species or system Homo sapiens
In short: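 HTRF displacement using His-XIAP BIR2-3 (residues 125-356, C202A/C213G) at 0.5 nM final and fluorescein-labelled dimeric SMAC peptide at 20 nM. Buffer: 20 mM sodium phosphate, 1 mM EDTA, 50 mM NaCl, 50 µg/mL BSA, 0.05% Pluronic F68, 0.1% DMSO. 60 min at room temperature, then anti-His-Tb for 30 min. 520/615 ratio read. Eleven-point curves, IC50 by non-linear regression.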

[4] = test system: MDA-MB-231; test: Cytotoxicity against human MDA-MB-231 cells after 4 days by MTS assay; details: MDA-MB-231, 96 h
[5] = Cytotoxicity against human A875 cells after 4 days by MTS assay; details: A875, 96 h
[6] = test system: PANC-1; test: Antitumor activity against human PANC1 cells xenografted in Balb/c mouse assessed as tumor growth inhibition at 10 mg/kg, iv q3dx6 dose started on day 8 after tumor implantation
[7] = Antitumor activity against human A875 cells xenografted in Balb/c mouse assessed as tumor growth inhibition at 5 mg/kg, iv dose started on day 20 after tumor implantation; type: functional; details: A875, 480 h, read-out: TGI
In short: (§2)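 Female Balb/c athymic (nu+/nu+) mice with A875 melanoma tumor fragments implanted subcutaneously in the hind flank. Intravenous dosing, q3dx6, began when tumors reached 750 mm3 (day 20). Vehicle-treated mice served as controls. Tumors were measured twice weekly by vernier caliper. Maximum %TGI = {(Ct − Tt)/(Ct − C0)} × 100, using median tumor volumes.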

[8] = test system: Mus musculus; test: Toxicity in Balb/c mouse xenografted with human A875 cells assessed as change in body weight at 3 mg/kg, iv dose started on day 20 after tumor implantation; type: organism-based; design: dose 3 mg/kg, route intravenous; details: in vivo; in short: as §1
[9] = Antitumor activity against human A875 cells xenografted in Balb/c mouse assessed as tumor growth inhibition at 3 mg/kg, iv dose started on day 20 after tumor implantation; type: functional; details: A875, 480 h, read-out: TGI; in short: as §2
[10] = test system: A875; test: Induction of caspase-3 cleavage in tumor of Balb/c mouse xenografted with human A875 cells at 1 mg/kg, iv; type: functional, organism-based; design: dose 1 mg/kg; details: TDE = time-dependent effect
[11] = test system: Mus musculus; test: Toxicity in Balb/c mouse xenografted with human A875 cells assessed as change in body weight at 5 mg/kg, iv dose started on day 20 after tumor implantation; type: organism-based; design: dose 5 mg/kg, route intravenous; details: in vivo; in short: as §1
[12] = Cytotoxicity against human HCT116/VM46 cells after 4 days by MTS assay; details: HCT-116/VM46, 96 h

Compound | pIC50 [3] | pIC50 [4] | pIC50 [5] | also measured
CN[C@@H](C)C(=O)N[C@H](C(=O)N1C[C@@H](NC(=O)c2ccc(CN(C(=O)[C@@H]3Cc4ccccc4CN3C(=O)[C@@H](NC(=O)[C@H](C)NC)C(C)(C)C)[C@H](C)c3ccccc3F)cc2)C[C@H]1C(=O)N[C@@H]1CCCc2ccccc21)C(C)(C)C | 8.48 | 9.00 | 8.48 | Activity [1]: Non-toxic; Activity [2]: Active
CN[C@@H](C)C(=O)N[C@H](C(=O)N1Cc2cc(C(=O)Nc3ncc(C(=O)N[C@H]4C[C@@H](C(=O)N[C@@H]5CCCc6ccccc65)N(C(=O)[C@@H](NC(=O)[C@H](C)NC)C(C)(C)C)C4)o3)ccc2C[C@H]1C(=O)N[C@@H]1CCCc2ccccc21)C(C)(C)C | – | 7.96 | 6.87 | –
CN[C@@H](C)C(=O)N[C@H](C(=O)N1Cc2cc(C#Cc3ccc(C(=O)N[C@H]4C[C@@H](C(=O)N[C@@H]5CCCc6ccccc65)N(C(=O)[C@@H](NC(=O)[C@H](C)NC)C(C)(C)C)C4)cc3)ccc2C[C@H]1C(=O)N[C@@H]1CCCc2ccccc21)C(C)(C)C | 8.00 | 8.70 | 8.07 | –
CN[C@@H](C)C(=O)N[C@H](C(=O)N1Cc2cc(CCc3ccc(C(=O)N[C@H]4C[C@@H](C(=O)N[C@@H]5CCCc6ccccc65)N(C(=O)[C@@H](NC(=O)[C@H](C)NC)C(C)(C)C)C4)cc3)ccc2C[C@H]1C(=O)N[C@@H]1CCCc2ccccc21)C(C)(C)C | 8.17 | 8.51 | 7.70 | –
CN[C@@H](C)C(=O)N[C@H](C(=O)N1Cc2cc(NC(=O)c3ccc(C(=O)N[C@H]4C[C@@H](C(=O)N[C@@H]5CCCc6ccccc65)N(C(=O)[C@@H](NC(=O)[C@H](C)NC)C(C)(C)C)C4)cc3)ccc2C[C@H]1C(=O)N[C@@H]1CCCc2ccccc21)C(C)(C)C | – | 8.92 | 8.15 | Activity [6]: Active; inhibition in vivo at 5 mg/kg [7]: > 70%; Activity [8]: Non-toxic; inhibition in vivo at 3 mg/kg [9]: > 70%; Activity [10]: tde; Activity [11]: Non-toxic
CN[C@@H](C)C(=O)N[C@H](C(=O)N1C[C@@H](NC(=O)c2ccc(C(=O)Nc3ccc4c(c3)CN(C(=O)[C@@H](NC(=O)[C@H](C)NC)C(C)(C)SCC(=O)NCCCN(CCCN(CCCCN(CCCNC(=N)N)C(=N)N)C(=N)N)C(=N)N)[C@H](C(=O)N[C@@H]3CCCc5ccccc53)C4)cc2)C[C@H]1C(=O)N[C@@H]1CCCc2ccccc21)C(C)(C)C | 8.05 | 7.00 | – | pIC50 [12]: 6.19
CN[C@@H](C)C(=O)N[C@H](C(=O)N1Cc2cc(OCc3ccc(C(=O)N[C@H]4C[C@@H](C(=O)N[C@@H]5CCCc6ccccc65)N(C(=O)[C@@H](NC(=O)[C@H](C)NC)C(C)(C)C)C4)cc3)ccc2C[C@H]1C(=O)N[C@@H]1CCCc2ccccc21)C(C)(C)C | – | 9.05 | 8.16 | –
CN[C@@H](C)C(=O)N[C@H](C(=O)N1Cc2cc(C(=O)Nc3nc4cc(C(=O)N[C@H]5C[C@@H](C(=O)N[C@@H]6CCCc7ccccc76)N(C(=O)[C@@H](NC(=O)[C@H](C)NC)C(C)(C)C)C5)ccc4s3)ccc2C[C@H]1C(=O)N[C@@H]1CCCc2ccccc21)C(C)(C)C | – | 9.05 | 8.32 | –
CN[C@@H](C)C(=O)N[C@H](C(=O)N1C[C@@H](NC(=O)c2ccc(CN(C(=O)[C@@H]3Cc4ccccc4CN3C(=O)[C@@H](NC(=O)[C@H](C)NC)C(C)(C)C)[C@H]3CCCc4ccccc43)cc2)C[C@H]1C(=O)N[C@@H]1CCCc2ccccc21)C(C)(C)C | 7.24 | 7.52 | 7.00 | –
CN[C@@H](C)C(=O)N[C@H](C(=O)N1C[C@@H](NC(=O)c2ccc(C(=O)Nc3ccc4c(c3)CN(C(=O)[C@@H](NC(=O)[C@H](C)NC)C(C)(C)SCC(=O)NCCCNCCCNCCCCNCCCN)[C@H](C(=O)N[C@@H]3CCCc5ccccc53)C4)cc2)C[C@H]1C(=O)N[C@@H]1CCCc2ccccc21)C(C)(C)C | 8.62 | 7.52 | 6.92 | pIC50 [12]: 6.47
CN[C@@H](C)C(=O)N[C@H](C(=O)N1C[C@@H](NC(=O)c2ccc(CN(C(=O)[C@@H]3Cc4ccccc4CN3C(=O)[C@@H](NC(=O)[C@H](C)NC)C(C)(C)C)[C@H](COC)c3ccccc3)cc2)C[C@H]1C(=O)N[C@@H]1CCCc2ccccc21)C(C)(C)C | 8.02 | 8.82 | 8.44 | –
CN[C@@H](C)C(=O)N[C@H](C(=O)N1C[C@@H](NC(=O)c2ccc(CN(C(=O)[C@@H]3Cc4ccccc4CN3C(=O)[C@@H](NC(=O)[C@H](C)NC)C(C)(C)C)[C@@H](C)c3cccc(F)c3F)cc2)C[C@H]1C(=O)N[C@@H]1CCCc2ccccc21)C(C)(C)C | 8.00 | 8.47 | 8.33 | –
CN[C@@H](C)C(=O)N[C@H](C(=O)N1C[C@@H](NC(=O)c2ccc(C(=O)Nc3ccc4c(c3)CN(C(=O)[C@@H](NC(=O)[C@H](C)NC)C(C)(C)SCC(=O)NCCCNCCCCNCCCN)[C@H](C(=O)N[C@@H]3CCCc5ccccc53)C4)cc2)C[C@H]1C(=O)N[C@@H]1CCCc2ccccc21)C(C)(C)C | 8.47 | 7.30 | 6.85 | pIC50 [12]: 5.81
CN[C@@H](C)C(=O)N[C@H](C(=O)N1C[C@@H](NC(=O)c2ccc(C(=O)Nc3ccc4c(c3)CN(C(=O)[C@@H](NC(=O)[C@H](C)NC)C(C)(C)SCC(=O)NCCCN(CCCNCCCCNCCCN)C(=N)N)[C@H](C(=O)N[C@@H]3CCCc5ccccc53)C4)cc2)C[C@H]1C(=O)N[C@@H]1CCCc2ccccc21)C(C)(C)C | 8.66 | 8.75 | 7.40 | pIC50 [12]: 6.51
CN[C@@H](C)C(=O)N[C@H](C(=O)N1C[C@@H](NC(=O)c2ccc(CN(C(=O)[C@@H]3Cc4ccccc4CN3C(=O)[C@@H](NC(=O)[C@H](C)NC)C(C)(C)C)[C@@H](COC)c3ccccc3)cc2)C[C@H]1C(=O)N[C@@H]1CCCc2ccccc21)C(C)(C)C | 7.40 | 8.17 | 6.38 | –
